# Laboratory results reported in ChEMBL document CHEMBL1122081, “2-(Aminomethyl)phenols, a new class of saluretic agents. 4. Effects of oxygen and/or nitrogen substitution” (J Med Chem, 1982).
# Test system: Canis familiaris
# Assay: Saluretic property was estimated by the excretion of Na+ in dog administered intravenously; microequiv of Na+/min at 5 mg/kg iv stat, 100-249
# Assay type: ADME, organism-based, Canis lupus familiaris
# Parameters: dose 5 mg/kg, route intravenous
# Settings: in vivo
# Outline: (§1)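 Dogs of 15-20 kg were given a single stat intravenous dose of 5 mg/kg and Na+ excretion was measured in microequiv/min. The score is the average of two dogs, or three where designated.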
row,SMILES,Saluretic potency
1,NCC(=O)NCc1c(O)c(Cl)cc(Cl)c1Cl,100 u equiv min-1
2,Oc1c(Cl)cc(Cl)c(Cl)c1CN1CCOCC1,100 u equiv min-1
3,CC(C)(C)c1cc(I)c(OCC(N)=O)c(CN)c1.Cl,100 u equiv min-1
4,CC(C)(C)c1cc(I)c(O)c(Cn2cnnn2)c1,100 u equiv min-1
5,CCOC(=O)COc1c(I)cc(C(C)(C)C)cc1CN.Cl,100 u equiv min-1
6,CC(C)(C)c1cc(Cl)c(O)c(/C=N/N=C(/N)S)c1,100 u equiv min-1
7,CC(C)(C)c1cc(Cl)c(O)c(/C=N/N=C(N)N)c1,100 u equiv min-1

# Test system: Rattus norvegicus
# Assay: Saluretic property was estimated by the excretion of Na+ in rat administered orally; microequiv of Na+ at 5 mg/kg […]
# Assay type: ADME, organism-based
# Parameters: dose 5 mg/kg
# Settings: in vivo
# Outline: (§2)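 Rats dosed orally; urinary Na+ excretion (microequiv) scored per dose level. Each score is the geometric mean of three animals per cage, with three cages per dose.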
row,SMILES,Saluretic potency
1,CN(C)S(=O)(=O)Oc1c(I)cc(C(C)(C)C)cc1CN.Cl,0.4 u equiv
2,CC(C)(C)c1cc(I)c(O)c(CNS(=O)(=O)O)c1,0.3 u equiv
3,CC(C)(C)c1cc(I)c(O)c(CNCCN)c1.Cl,0.3 u equiv
4,CC(C)(C)c1cc(I)c(OS(=O)(=O)O)c(CN)c1,0.5 u equiv
5,CCCCNCc1cc(C(C)(C)C)cc(I)c1O.Cl,1.4 u equiv
6,CCNS(=O)(=O)Oc1c(I)cc(C(C)(C)C)cc1CN.Cl,0.5 u equiv
7,CN(C)Cc1cc(C(C)(C)C)cc(I)c1O,1.4 u equiv
8,CNCc1cc(C(C)(C)C)cc(I)c1O,2.6 u equiv
9,CC(C)(C)c1cc(Cl)c(O)c(CN)c1.Cl,3.6 u equiv
10,O=C(NCc1c(O)c(Cl)cc(Cl)c1Cl)C(F)(F)F,0.4 u equiv
11,O=C(CCl)NCc1c(O)c(Cl)cc(Cl)c1Cl,0.3 u equiv
12,Cl.NCc1c(O)c(Cl)cc(Cl)c1Cl,0.5 u equiv
13,CC(C)(C)c1cc(I)c(OS(=O)(=O)c2ccccc2)c(CN)c1.Cl,0.4 u equiv
14,CC(C)(C)c1cc(I)c(O)c(CN)c1.Cl,3.6 u equiv

# Test system: Rattus norvegicus
# Assay: Saluretic property was estimated by the excretion of Na+ in rat administered orally; microequiv of Na+ at 1 mg/kg […]
# Assay type: ADME, organism-based
# Parameters: dose 1 mg/kg
# Settings: in vivo
# Outline: as §2
row,SMILES,Saluretic potency
1,CNCc1cc(C(C)(C)C)cc(I)c1O,0.7 u equiv
2,CC(C)(C)c1cc(Cl)c(O)c(CN)c1.Cl,2.1 u equiv
3,CC(C)(C)c1cc(I)c(O)c(CN)c1.Cl,2.1 u equiv

# Organism: Rattus norvegicus
# Assay: Saluretic property (excretion of Na+ in rat)
# Assay type: ADME, organism-based
# Settings: in vivo
# Outline: as §2
row,SMILES,Saluretic potency
1,CN(C)S(=O)(=O)Oc1c(I)cc(C(C)(C)C)cc1CN.Cl,2.4 u equiv
2,CC(C)(C)c1cc(I)c(O)c(CNC2=NCCS2)c1,< 0.3 u equiv
3,NCC(=O)NCc1c(O)c(Cl)cc(Cl)c1Cl,< 0.3 u equiv
4,CC(C)(C)c1cc(I)c(O)c(CNS(=O)(=O)O)c1,1.5 u equiv
5,CN1CCN(Cc2cc(C(C)(C)C)cc(Cl)c2O)CC1.Cl,< 0.3 u equiv
6,CC(C)(C)c1cc(I)c(O)c(CNCCN)c1.Cl,1.5 u equiv
7,Oc1c(Cl)cc(Cl)c(Cl)c1CN1CCOCC1,< 0.3 u equiv
8,CC(C)(C)c1cc(I)c(OS(=O)(=O)O)c(CN)c1,2.9 u equiv
9,CC(C)(C)c1cc(I)c(OCC(N)=O)c(CN)c1.Cl,< 0.3 u equiv
10,CC(C)(C)c1cc(I)c(O)c(Cn2cnnn2)c1,< 0.3 u equiv
11,CCNS(=O)(=O)Oc1c(I)cc(C(C)(C)C)cc1CN.Cl,2.9 u equiv
12,O=C(NCc1c(O)c(Cl)cc(Cl)c1Cl)C(F)(F)F,2.4 u equiv
13,O=C(CCl)NCc1c(O)c(Cl)cc(Cl)c1Cl,1.5 u equiv
14,Cl.NCc1c(O)c(Cl)cc(Cl)c1Cl,2.9 u equiv
15,CC(C)(C)c1cc(I)c(OS(=O)(=O)c2ccccc2)c(CN)c1.Cl,2.4 u equiv
16,CC(C)(C)c1cc(Cl)c(O)c(/C=N/N=C(/N)S)c1,< 0.3 u equiv
17,CC(C)(C)c1cc(Cl)c(O)c(/C=N/N=C(N)N)c1,< 0.3 u equiv

# Test system: Rattus norvegicus
# Assay: Saluretic property (excretion of Na+ in rat after PO dosing)
# Assay type: ADME, organism-based
# Settings: in vivo
# Outline: as §2
row,SMILES,Saluretic potency
1,CN(C)S(=O)(=O)Oc1c(I)cc(C(C)(C)C)cc1CN.Cl,1.8 u equiv
2,CC(C)(C)c1cc(I)c(O)c(CNC2=NCCS2)c1,< 0.2 u equiv
3,NCC(=O)NCc1c(O)c(Cl)cc(Cl)c1Cl,< 0.2 u equiv min-1
4,CC(C)(C)c1cc(I)c(O)c(CNS(=O)(=O)O)c1,1.2 u equiv
5,CN1CCN(Cc2cc(C(C)(C)C)cc(Cl)c2O)CC1.Cl,< 0.2 u equiv
6,CC(C)(C)c1cc(I)c(O)c(CNCCN)c1.Cl,1.2 u equiv
7,Oc1c(Cl)cc(Cl)c(Cl)c1CN1CCOCC1,< 0.2 u equiv
8,CC(C)(C)c1cc(I)c(OS(=O)(=O)O)c(CN)c1,2.4 u equiv
9,CCCCNCc1cc(C(C)(C)C)cc(I)c1O.Cl,3.3 u equiv
10,CC(C)(C)c1cc(I)c(OCC(N)=O)c(CN)c1.Cl,< 0.2 u equiv
11,CC(C)(C)c1cc(I)c(O)c(Cn2cnnn2)c1,< 0.2 u equiv
12,CCNS(=O)(=O)Oc1c(I)cc(C(C)(C)C)cc1CN.Cl,2.4 u equiv
13,CN(C)Cc1cc(C(C)(C)C)cc(I)c1O,3.3 u equiv
14,CNCc1cc(C(C)(C)C)cc(I)c1O,3.6 u equiv
15,CC(C)(C)c1cc(Cl)c(O)c(CN)c1.Cl,3.9 u equiv
16,O=C(NCc1c(O)c(Cl)cc(Cl)c1Cl)C(F)(F)F,1.8 u equiv
17,O=C(CCl)NCc1c(O)c(Cl)cc(Cl)c1Cl,1.2 u equiv
18,Cl.NCc1c(O)c(Cl)cc(Cl)c1Cl,2.4 u equiv
19,CC(C)(C)c1cc(I)c(OS(=O)(=O)c2ccccc2)c(CN)c1.Cl,1.8 u equiv
20,CC(C)(C)c1cc(Cl)c(O)c(/C=N/N=C(/N)S)c1,< 0.2 u equiv
21,CC(C)(C)c1cc(Cl)c(O)c(/C=N/N=C(N)N)c1,< 0.2 u equiv
22,CC(C)(C)c1cc(I)c(O)c(CN)c1.Cl,3.9 u equiv

# Test system: Canis familiaris
# Assay: Saluretic property was estimated by the excretion of Na+ in dog administered intravenously; microequiv of Na+/min at 5 mg/kg iv stat, […]
# Assay type: ADME, organism-based, Canis lupus familiaris
# Parameters: dose 5 mg/kg, route intravenous
# Settings: in vivo
# Outline: as §1
row,SMILES,Saluretic potency
1,CNCc1cc(C(C)(C)C)cc(I)c1O,250 u equiv min-1

# Test system: Rattus norvegicus
# Assay: Saluretic property was estimated by the excretion of Na+ in rat administered orally; microequiv of Na+ at 81 mg/kg […]
# Assay type: ADME, organism-based
# Parameters: dose 81 mg/kg
# Settings: in vivo
# Outline: as §2
row,SMILES,Saluretic potency
1,CCOC(=O)COc1c(I)cc(C(C)(C)C)cc1CN.Cl,< 0.3 u equiv

# Test system: Canis familiaris
# Assay: Saluretic property was estimated by the excretion of Na+ in dog administered intravenously; microequiv of Na+/min at 5 mg/kg iv stat, 0-99
# Assay type: ADME, organism-based, Canis lupus familiaris
# Parameters: dose 5 mg/kg, route intravenous
# Settings: in vivo
# Outline: as §1
row,SMILES,Saluretic potency
1,CN1CCN(Cc2cc(C(C)(C)C)cc(Cl)c2O)CC1.Cl,0 u equiv min-1
2,CC(C)(C)c1cc(I)c(O)c(CNCCN)c1.Cl,0 u equiv min-1
3,CN(C)Cc1cc(C(C)(C)C)cc(I)c1O,0 u equiv min-1
4,O=C(CCl)NCc1c(O)c(Cl)cc(Cl)c1Cl,0 u equiv min-1

# Test system: Canis familiaris
# Assay: Saluretic property was estimated by the excretion of Na+ in dog administered intravenously; microequiv of Na+/min at 5 mg/kg iv stat, 800-899
# Assay type: ADME, organism-based, Canis lupus familiaris
# Parameters: dose 5 mg/kg, route intravenous
# Settings: in vivo
# Outline: as §1
row,SMILES,Saluretic potency
1,Cl.NCc1c(O)c(Cl)cc(Cl)c1Cl,800 u equiv min-1

# Test system: Rattus norvegicus
# Assay: Saluretic property was estimated by the excretion of Na+ in rat administered orally; microequiv of Na+ at 50 mg/kg […]
# Assay type: ADME, organism-based
# Parameters: dose 50 mg/kg
# Settings: in vivo
# Outline: as §2
row,SMILES,Saluretic potency
1,CCOC(=O)COc1c(I)cc(C(C)(C)C)cc1CN.Cl,< 0.2 u equiv

# Test system: Canis familiaris
# Assay: Saluretic property was estimated by the excretion of Na+ in dog administered intravenously; microequiv of Na+/min at 5 mg/kg iv stat, >900
# Assay type: ADME, organism-based, Canis lupus familiaris
# Parameters: dose 5 mg/kg, route intravenous
# Settings: in vivo
# Outline: as §1
row,SMILES,Saluretic potency
1,CC(C)(C)c1cc(Cl)c(O)c(CN)c1.Cl,> 900 u equiv min-1
2,CC(C)(C)c1cc(I)c(O)c(CN)c1.Cl,> 900 u equiv min-1

# Test system: Canis familiaris
# Assay: Saluretic property was estimated by the excretion of Na+ in dog administered intravenously; microequiv of Na+/min at 5 mg/kg iv stat, 400-599
# Assay type: ADME, organism-based, Canis lupus familiaris
# Parameters: dose 5 mg/kg, route intravenous
# Settings: in vivo
# Outline: as §1
row,SMILES,Saluretic potency
1,CCNS(=O)(=O)Oc1c(I)cc(C(C)(C)C)cc1CN.Cl,400 u equiv min-1

# Test system: Rattus norvegicus
# Assay: Saluretic property was estimated by the excretion of Na+ in rat administered orally; microequiv of Na+ at 16.5 mg/kg […]
# Assay type: ADME, organism-based
# Parameters: dose 16.5 mg/kg
# Settings: in vivo
# Outline: as §2
row,SMILES,Saluretic potency
1,CN(C)S(=O)(=O)Oc1c(I)cc(C(C)(C)C)cc1CN.Cl,0.6 u equiv
2,CC(C)(C)c1cc(I)c(O)c(CNS(=O)(=O)O)c1,0.5 u equiv
3,CC(C)(C)c1cc(I)c(O)c(CNCCN)c1.Cl,0.5 u equiv
4,CC(C)(C)c1cc(I)c(OS(=O)(=O)O)c(CN)c1,1.4 u equiv
5,CCCCNCc1cc(C(C)(C)C)cc(I)c1O.Cl,2.7 u equiv
6,CCNS(=O)(=O)Oc1c(I)cc(C(C)(C)C)cc1CN.Cl,1.4 u equiv
7,CN(C)Cc1cc(C(C)(C)C)cc(I)c1O,2.7 u equiv
8,CNCc1cc(C(C)(C)C)cc(I)c1O,3.3 u equiv
9,CC(C)(C)c1cc(Cl)c(O)c(CN)c1.Cl,4.2 u equiv
10,O=C(NCc1c(O)c(Cl)cc(Cl)c1Cl)C(F)(F)F,0.6 u equiv
11,O=C(CCl)NCc1c(O)c(Cl)cc(Cl)c1Cl,0.5 u equiv
12,Cl.NCc1c(O)c(Cl)cc(Cl)c1Cl,1.4 u equiv
13,CC(C)(C)c1cc(I)c(OS(=O)(=O)c2ccccc2)c(CN)c1.Cl,0.6 u equiv
14,CC(C)(C)c1cc(I)c(O)c(CN)c1.Cl,4.2 u equiv

# Test system: Canis familiaris
# Assay: Saluretic property was estimated by the excretion of Na+ in dog administered intravenously; microequiv of Na+/min at 5 mg/kg iv stat, 600-799
# Assay type: ADME, organism-based, Canis lupus familiaris
# Parameters: dose 5 mg/kg, route intravenous
# Settings: in vivo
# Outline: as §1
row,SMILES,Saluretic potency
1,CCCCNCc1cc(C(C)(C)C)cc(I)c1O.Cl,600 u equiv min-1
